In the library only some 1.4% were active in any assay of this set; here they are far more common.
CXCR6 inh – blocks human CXCR6 beta-arrestin recruitment. AID 602244. O00574. hit rate 0.36% among 360,000. inhibition, % at 20 µM. CHO-K1 PathHunter CXCR6 beta-arrestin, luminescence; in the data active = inhibition above about 34%, passing the limit was not always enough;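 note: antagonist mode with CXCL16 agonist at 10 nM final; 0% = 10 nM CXCL16 with DMSO and 100% = unstimulated wells without agonist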
CCR6 antagonist – antagonists of human CCR6 receptor. P51684. CHO-K1 CCR6 PathHunter beta-arrestin, luminescence, CCL20-stimulated. inhibition, % at 20 µM. hit rate 0.49% among 340,000. AID 493098;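 active = compounds whose inhibition of the agonist-driven luminescence signal at 20 µM reaches about 50%, limit read from the data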;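 note: cells stimulated with CCL20 at 14 nM final; plate controls were DMSO with CCL20 for no effect and DMSO without agonist for full effect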
Target sequence (P51684 whole entry, looked up): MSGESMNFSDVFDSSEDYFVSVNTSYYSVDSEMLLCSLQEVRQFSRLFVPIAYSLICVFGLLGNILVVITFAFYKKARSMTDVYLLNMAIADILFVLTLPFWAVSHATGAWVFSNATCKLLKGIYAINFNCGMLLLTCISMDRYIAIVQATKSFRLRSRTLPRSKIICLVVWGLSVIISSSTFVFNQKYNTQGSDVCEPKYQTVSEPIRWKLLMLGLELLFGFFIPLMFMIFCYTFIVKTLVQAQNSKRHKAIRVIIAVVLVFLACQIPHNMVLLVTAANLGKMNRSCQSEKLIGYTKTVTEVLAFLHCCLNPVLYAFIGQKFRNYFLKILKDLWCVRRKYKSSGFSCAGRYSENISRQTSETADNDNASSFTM
APOBEC3A inh – inhibitors of human APOBEC3A DNA deaminase | P31941 | recombinant A3A, FAM/TAMRA ssDNA deamination fluorescence | inhibition, % at 20 µM | hit rate 0.41% among 330,000 | AID 493011;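 active = at least 40% inhibition at 20 µM here, with at most 30% in a related deaminase screen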;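 note: plate controls were A3A with DMSO for no effect and wells lacking A3A enzyme for full effect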
Target sequence (P31941 whole entry, looked up): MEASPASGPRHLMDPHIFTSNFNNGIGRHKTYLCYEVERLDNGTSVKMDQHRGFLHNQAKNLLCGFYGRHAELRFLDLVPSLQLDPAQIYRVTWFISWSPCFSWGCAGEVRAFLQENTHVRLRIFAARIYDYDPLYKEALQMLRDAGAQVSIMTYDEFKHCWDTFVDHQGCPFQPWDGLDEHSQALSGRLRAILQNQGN
APJ ag – activates the human apelin receptor APJ. P35414. CHO-K1 APJ PathHunter beta-arrestin, luminescence; 0% DMSO wells, 100% apelin. activation, % at 20 µM. hit rate 0.11% among 330,000;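 active = activation more than six SD over the plate average, tested at 20 µM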;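 note: 0% = DMSO alone and 100% = apelin-13 at 10 nM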
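Assay system: CHO-K1 APJ beta-arrestin complementation cell line / Compound: single test compound dose, 20 µM final, 1% DMSO / Times: overnight seeding, 90 min compound at 25 °C, 1 h detection / Technique: beta-gal luminescence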
APJ antag – antagonists of human APJ apelin receptor; P35414; CHO-K1 APJ beta-arrestin complementation, luminescence; inhibition, % at 20 µM; hit rate 0.32% among 330,000;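 active = inhibition above about 40% at 20 µM, limit read from the data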;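 note: cells challenged with 10 nM apelin-13 agonist together with compound; plate controls were apelin-13 plus DMSO wells for no effect and DMSO wells lacking apelin-13 for full effect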
APOBEC3G inh – blocks human APOBEC3G single-stranded DNA deamination; recombinant A3G, ssDNA deamination FAM/TAMRA fluorescence; inhibition, % at 20 µM; hit rate 0.28% among 330,000;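 active = inhibition of at least 40% at 20 µM, with no more than 30% in the related APOBEC3A deaminase screen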;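 note: plate controls were DMSO wells with A3G for no effect and wells lacking A3G enzyme for full effect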
A3A conf – APOBEC3A (human) deaminase inhibition, confirmed | inhibition, % at 20 µM | shares compounds with APOBEC3A inh | recombinant A3A, ssDNA deaminase UDG fluorescence assay | hit rate 63% among 1,400 | AID 493151;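 active = inhibition reaching a set limit, 80% of the first screen's cutoff, at 20 µM in any replicate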;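 note: plate controls were DMSO wells with A3A for no effect and wells lacking A3A enzyme for full effect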
UDG A3A counter – UDG inhibition in APOBEC3A counter-screen; 1,000 tested, under 10 active; inhibition, % at 20 µM; AID 504714; UDG counterscreen, FAM/TAMRA uracil oligo fluorescence; shares compounds with APOBEC3A inh; call rule not given here
Starred values were filed as active, the others as inactive; . = no result given; ! = a repeat was not active.

SMILES | CXCR6 inh | CCR6 antagonist | APOBEC3A inh | APJ ag | APJ antag | APOBEC3G inh | A3A conf | UDG A3A counter
O=[N+]([O-])c1ccc(NN=Cc2cccc([N+](=O)[O-])c2)cc1 | -2 | 14 | . | . | . | . | . | .
CCN1C(=O)[C@@H]2Cc3c([nH]c4ccccc34)C(c3cc(OC)c(OC)c(OC)c3)N2C1=S (stereo partly specified) | -3 | -2 | 59* | 1 | -24 | -10 | -8 | -6
O=C1CCCC(O)=C1Sc1ccccc1C(=O)O | -4 | -11 | 55* | 0 | 10 | 6 | 57* | -6
COc1ccc(/C=N/OC(=O)Nc2ccccc2OC)cc1 | -10 | 3 | 97* | -3 | 0 | -3 | -64 | 6
CCN(Cc1cccs1)C(=O)CN1CCN(S(=O)(=O)c2ccc3c(c2)OCCCO3)CC1 | 0 | 18 | 26 | -7 | 7 | -3 | . | .
COc1ccc(/C=C2\C(=O)NCC(=O)N2C)cc1 | 3 | 7 | 52* | -2 | 1 | 14 | 75* | -3
C[n+]1cccc(C2C(C#N)=C(N)Oc3c2ccc2ccccc32)c1 (stereo unspecified) | -1 | -4 | 41* | 5 | -10 | 15 | 31* | -1
c1ccc(Oc2ccccc2-c2cc(NCCc3cccnc3)n3nccc3n2)cc1 | 3 | . | . | . | . | . | . | .
Oc1ccccc1/C=N/Nc1nn[nH]n1 | -11 | -5 | 7 | 8 | -16 | -5 | . | .
CC(O)/C=C/c1cccc[n+]1C (stereo unspecified) | 5 | -18 | 60* | -5 | 1 | 27 | 80* | 6
O=C(NCc1ccccc1F)c1cccc(S(=O)(=O)N2CCCCCC2)c1 | 2 | 18 | -3 | -2 | -6 | -7 | . | .
COc1ccc2oc(C(=O)OCC(=O)Nc3ccc(NC(C)=O)cc3)c(C)c2c1 | -6 | 3 | 47* | 12 | 4 | 2 | 0 | .
COC(=O)C1=C(C)N(Cc2ccccc2)C(=NCCCCO)N[C@H]1c1ccccc1 | . | 8 | 52* | -5 | 11 | 19 | 75* | 6
O=C(O)COc1ccccc1C=NNc1ccc([N+](=O)[O-])cc1S(=O)(=O)Nc1ccc(Cl)cc1 | 20 | 30 | -2 | -8 | 35 | -9 | . | .
Cc1ccc(/C=C2/SC(=Nc3ccc(F)cc3)NC2=O)s1 | 3 | 10 | 51* | -4 | 19 | 17 | 63* | -2
COc1ccc(-c2cc(NC=O)c3ncc(-c4cccc(C(=O)NCCN(C)C)c4)n3c2)c(OC)c1 | -3 | . | . | . | . | . | . | .
CC(C)(C)OC(=O)N[C@@H](Cc1ccccc1)c1nnc(S(=O)(=O)Cc2ccccc2)o1 | . | . | -2 | -8 | 39 | -6 | . | .
COC(=O)c1ccc(NC(=O)C2CCN(C(=O)Nc3ccccc3)CC2)cc1 | 7 | 0 | 59* | 3 | -2 | 13 | 26 | .
Cn1c(Cc2ccccc2)nnc1SCCC(=O)Nc1ccccc1 | 0 | -5 | 69* | -1 | 10 | 16 | 74* | -4
CCSc1nc2ccc(N3C(=O)C4C5C=CC(C5)C4C3=O)cc2s1 (stereo unspecified) | 3 | 2 | 60* | -1 | -8 | 5 | 20 | .
CCN(CC)c1ncnc2c1ncn2[C@H]1CN(Cc2cccnc2)C[C@@H](CO)O1 | 7 | . | . | . | . | . | . | .
COC(=O)c1cccc(N2C(=O)c3ccccc3S2(=O)=O)c1 | 3 | 10 | 40* | -4 | -5 | 19 | 1 | .
O=C1/C(=C/c2ccco2)SC(=S)N1C1CCS(=O)(=O)C1 (stereo unspecified) | 4 | 0 | 47* | -1 | 0 | 18 | 52* | .
Nc1sc(-c2ccccc2)cc1-c1n[nH]c(=S)n1C1CCCCC1 | 2 | -3 | -2 | 3 | -2 | -11 | . | .
CCN(CC(=O)NCc1cccs1)C(=O)c1ccc(Cl)c(Cl)c1 | -5 | 0 | -6 | -1 | 5 | -6 | . | .
SMILES | CXCR6 inh | CCR6 antagonist | APOBEC3A inh | APJ ag | APJ antag | APOBEC3G inh | A3A conf | UDG A3A counter
O=C1N=C(N2CCOCC2)S/C1=C/c1cccs1 | 0 | 1 | 71* | -4 | -7 | -1 | -2 | -3
C=CCN(CC=C)Cc1cc(=O)oc2cc(C)c(C)cc12 | -4 | . | . | . | . | . | . | .
CCN(CC)c1ccc(/C=C/c2ccc3ccc(OC)cc3[n+]2CC)cc1 | 22 | 41 | 75* | -3 | 27 | 26 | 84* | 0
CCN(CC)CCOC(c1ccccc1)c1ccc(C)cc1 (stereo unspecified) | 11 | 1 | 8 | -2 | 11 | 1 | . | .
Oc1ccc(Nc2nc3ccccc3nc2Nc2ccc(O)cc2)cc1 | 8 | 5 | 42* | 0 | -10 | -7 | 43* | 1
CC(=O)N1Cc2cc(C(=O)NCC(F)(F)F)nc(-c3cccc(-c4cccnc4)c3)c2[C@@H]1CCO | -5 | . | . | . | . | . | . | .
COc1cc(NC(=O)CSc2nnc3c(C)cc4cc(C)cc(C)c4n23)c(C(=O)O)cc1OC | -3 | 12 | -3 | -3 | -15 | -7 | . | .
COC(=O)c1ccc2nc(Nc3nc4ccc(F)cc4s3)sc2c1 | -10 | -16 | . | . | . | . | . | .
CCc1ccc(S(=O)(=O)/N=C2\C=C(Nc3ccc(C(=O)O)cc3)C(=O)c3ccccc32)cc1 | 14 | 16 | 6 | -4 | 1 | 6 | . | .
CCn1c(C)[n+](Cc2ccccc2)c2ccc(C(=O)OC)cc21 | 8 | 2 | 53* | -1 | -8 | 15 | 71* | 3
C[n+]1ccccc1/C=N/O | 6 | 1 | 65*! | -4 | 6 | 3 | 80* | -1
CCCCn1c(N)c(N(CC)C(=O)c2c(CC)noc2C)c(=O)[nH]c1=O | -13 | 5 | 2 | 0 | -6 | -6 | . | .
CC[n+]1ccc(/C=C2\Sc3ccccc3N2CCCS(=O)(=O)[O-])c2ccccc21 | 2 | 7 | 83* | -5 | 7 | 24 | 92* | 4
CCc1noc(C)c1C(=O)NNC(=O)c1cc(OC)c(OC)c(OC)c1 | 10 | -18 | 62* | -5 | 11 | 9 | 54* | -1
CCOc1c(Br)cc(Br)cc1/C=C1\SC(N)=NC1=O | -5 | 9 | 69* | -2 | -12 | 18 | 82* | 2
